Laboratory results taken from ChEMBL document CHEMBL5576109, “Hydantoin derivative dimers as broad-spectrum antimicrobial agents against ESKAPE pathogens with enhanced killing rate and stability” (RSC Med Chem, 2024).
Active and inactive are the calls of the source.

Tests used:
Staphylococcus aureus [1] = assay: Bactericidal activity against Staphylococcus aureus ATCC 29213 assessed as reduction in colony forming units at 4 times of MIC within 15 mins by time-kill kinetics assay; assay type: functional, organism-based
Method in brief: (§1)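 Bacteria grown at 37 °C to mid-log phase and diluted to 1 × 10^6 CFU/mL. […] Mixtures diluted 10^2–10^4-fold and plated on TSB agar; colonies counted after 20 h at 37 °C.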

Escherichia coli [2] = assay: Induction of outer membrane permeabilization in Escherichia coli ATCC 25922 assessed as increase in fluorescence intensity at 1 to 4 times of MIC incubated for 1 hr by NPN staining based TECAN SPARK microplate reader analysis; assay type: functional, organism-based
Method in brief: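 Overnight E. coli resuspended in PBS and diluted to OD600 0.1. NPN added (10 µM final) for 30 min. Treated with a range of compound concentrations for 1 h in the dark; fluorescence read at Ex 350 / Em 420 nm.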

Escherichia coli [3] = assay: Antibacterial activity against Escherichia coli ATCC 25922 assessed as inhibition of bacterial growth by measuring fold increase in MIC measured after 16 to 18 hrs in presence of 10% FBS by TECAN SPARK microplate reader analysis; assay type: functional; conditions: time 16-18 hrs
Method in brief: (§2)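 Salt/serum stability. Exponential-phase bacteria incubated 16–18 h with compound in medium supplemented with 10 mM NaCl, 10 mM KCl, 10 mM MgCl2, 10% DMEM or 10% FBS. Stability judged from the change in MIC.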

Escherichia coli [4] = assay: Induction of ROS generation in Escherichia coli ATCC 25922 assessed as increase in fluorescence intensity incubated for 30 mins by DCFH-DA staining based analysis; assay type: functional, organism-based
Method in brief: (§3)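 Overnight 37 °C cultures washed three times and resuspended in PBS, diluted to OD600 0.1, and mixed with DCFH-DA (5 µM). Treated with a range of compound concentrations for 30 min at 37 °C in the dark. Fluorescence read at Ex 488 / Em 530 nm.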

Staphylococcus aureus [5] = assay: Induction of morphological changes in Staphylococcus aureus ATCC 29213 assessed as cell wrinkled at 8 time of MIC for 6 hrs by scanning electron microscopy; assay type: functional, organism-based
Method in brief: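 Mid-log cells exposed to compound for 6 h at 37 °C alongside untreated controls. Cells pelleted (3000 rpm, 15 min), washed four times in PBS, and fixed with 2.5% glutaraldehyde. Dehydrated through graded ethanol, critical-point dried and gold-coated, then imaged by SEM.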

Staphylococcus aureus [6] = assay: Bactericidal activity against Staphylococcus aureus ATCC 29213 assessed as reduction in colony forming units at 1 to 4 times of MIC by time-kill kinetics assay; assay type: functional, organism-based; conditions: time 15-120 min, TDE = time-dependent effect; method in brief: as §1
Escherichia coli [7] = assay: Antibacterial activity against Escherichia coli ATCC 25922 assessed as inhibition of bacterial growth by measuring fold increase in MIC compound preincubated at 120 degree C for 1 hr followed by bacterial culture addition and measured after 16 to 18 hrs by TECAN SPARK microplate reader analysis; assay type: functional; conditions: time 16-18 hrs
Enterococcus faecalis = assay: Antibacterial activity against Enterococcus faecalis ATCC 29212 assessed as reduction bacterial growth after 16 hrs by TECAN SPARK microplate reader analysis; assay type: functional
Method in brief: (§4)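 Single colony grown overnight in 4 mL TSB at 37 °C, diluted 100-fold and grown to mid-log phase. Compounds 2-fold serially diluted in TSB and mixed 1:1 with bacteria in TSB (1 × 10^6 CFU/mL). Incubated 16 h at 37 °C, then A600 read. MIC taken as the lowest concentration giving complete growth inhibition.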

Staphylococcus aureus [8] = assay: Antibacterial activity against Staphylococcus aureus ATCC 29213 assessed as inhibition of bacterial growth by measuring fold increase in MIC measured after 16 to 18 hrs in presence of 10% FBS by TECAN SPARK microplate reader analysis; assay type: functional; conditions: time 16-18 hrs; method in brief: as §2
Staphylococcus aureus [9] = assay: Antibacterial activity against Staphylococcus aureus ATCC 29213 assessed as inhibition of bacterial growth by measuring fold increase in MIC measured after 16 to 18 hrs in presence of MgCl2 by TECAN SPARK microplate reader analysis; assay type: functional; conditions: time 16-18 hrs; method in brief: as §2
Staphylococcus aureus [10] = assay: Antibacterial activity against Staphylococcus aureus ATCC 29213 assessed as inhibition of bacterial growth by measuring fold increase in MIC measured after 16 to 18 hrs in presence of KCl by TECAN SPARK microplate reader analysis; assay type: functional; conditions: time 16-18 hrs; method in brief: as §2
Staphylococcus aureus [11] = assay: Induction of ROS generation in Staphylococcus aureus ATCC 29213 assessed as increase in fluorescence intensity incubated for 30 mins by DCFH-DA staining based analysis; assay type: functional, organism-based; method in brief: as §3
Staphylococcus aureus [12] = assay: Antibacterial activity against Staphylococcus aureus ATCC 29213 assessed as inhibition of bacterial growth by measuring fold increase in MIC compound preincubated at 80 degree C for 1 hr followed by bacterial culture addition and measured after 16 to 18 hrs by TECAN SPARK microplate reader analysis; assay type: functional; conditions: time 16-18 hrs
Escherichia coli [13] = assay: Induction of ROS generation in Escherichia coli ATCC 25922 assessed as fold increase in fluorescence intensity at 0.5 MIC concentration incubated for 30 mins by DCFH-DA staining based analysis; assay type: functional; conditions: 0.5 h; method in brief: as §3
Escherichia coli [14] = assay: Antibacterial activity against Escherichia coli ATCC 25922 assessed as inhibition of bacterial growth by measuring fold increase in MIC compound preincubated at 80 degree C for 1 hr followed by bacterial culture addition and measured after 16 to 18 hrs by TECAN SPARK microplate reader analysis; assay type: functional; conditions: time 16-18 hrs
Staphylococcus aureus [15] = assay: Antibacterial activity against Staphylococcus aureus ATCC 29213 assessed as inhibition of bacterial growth by measuring fold increase in MIC measured after 16 to 18 hrs in presence of 10% DMEM by TECAN SPARK microplate reader analysis; assay type: functional; conditions: time 16-18 hrs; method in brief: as §2
Escherichia coli [16] = assay: Induction of cytoplasmic membrane depolarization in Escherichia coli ATCC 25922 assessed as increase in fluorescence intensity by DiSC3(5) staining based analysis; assay type: functional, organism-based
Method in brief: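 Mid-log cells washed in 5 mM HEPES/5 mM glucose and resuspended at 10^6 CFU/mL in glucose/HEPES/100 mM KCl (1:1:1). DiSC3(5) added and fluorescence (Ex 622 / Em 670 nm) followed for 30 min at 37 °C until minimal. Compound then added and the fluorescence rise recorded.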

Escherichia coli [17] = assay: Antibacterial activity against Escherichia coli ATCC 25922 assessed as inhibition of bacterial growth by measuring fold increase in MIC measured after 16 to 18 hrs in presence of 10% DMEM by TECAN SPARK microplate reader analysis; assay type: functional; conditions: time 16-18 hrs; method in brief: as §2
Escherichia coli [18] = assay: Induction of membrane disruption in Escherichia coli ATCC 25922 assessed as increase in red fluorescence at 8 times of MIC for 6 hrs by Hoechst 33342 and propidium iodide staining based confocal microscopic analysis; assay type: functional, organism-based
Staphylococcus aureus [19] = assay: Induction of inner membrane permeabilization in Staphylococcus aureus ATCC 29213 assessed as increase in fluorescence intensity incubated for 1 hr by propidium iodide staining based TECAN SPARK microplate reader analysis; assay type: functional, organism-based
Method in brief: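 Overnight 37 °C cultures resuspended in PBS and diluted to OD600 0.1. Propidium iodide added (5 µM final) for 30 min. Treated with a range of compound concentrations for 1 h in the dark; fluorescence read at Ex 535 / Em 615 nm.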

Staphylococcus aureus [20] = assay: Antibacterial activity against Staphylococcus aureus ATCC 29213 assessed as reduction bacterial growth after 16 hrs by TECAN SPARK microplate reader analysis; assay type: functional; method in brief: as §4

CCCCCCN1C(=O)[C@H](CCCCNC(=N)N)N(Cc2ccc(-c3ccc(CN4C(=O)N(CCCCCC)C(=O)[C@@H]4CCCCNC(=N)N)cc3)cc2)C1=O
~2: fold change (FC) (Escherichia coli [13])
1: fold change (FC) (Escherichia coli [3]) | fold change (FC) (Escherichia coli [7]) | fold change (FC) (Staphylococcus aureus [8]) | fold change (FC) (Staphylococcus aureus [9]) | fold change (FC) (Staphylococcus aureus [10]) | fold change (FC) (Staphylococcus aureus [12]) | fold change (FC) (Escherichia coli [14]) | fold change (FC) (Staphylococcus aureus [15]) | fold change (FC) (Escherichia coli [17])
active: Activity (Staphylococcus aureus [1]) | Activity (Escherichia coli [2]) | Activity (Escherichia coli [4]) Dose-Dependent Effect | Activity (Staphylococcus aureus [5]) | Activity (Staphylococcus aureus [6]) Tde | Activity (Staphylococcus aureus [11]) Dose-Dependent Effect | Activity (Escherichia coli [16]) Dose-Dependent Effect | Activity (Escherichia coli [18]) | Activity (Staphylococcus aureus [19]) Dose-Dependent Effect
1.95 µg/mL: MIC (Staphylococcus aureus [20])
3.91 µg/mL: MIC (Enterococcus faecalis)
